Common to all, as to type: functional, cell-based
In assay [1] the test system is Glial cell. In words: Antiinflammatory activity in C57BL/6J mouse primary glial cells assessed as effect on IL-1 mRNA level at 200 nM incubated for 24 hrs by qPCR analysis.
Assay [2] deals with Glial cell. In words: Antiinflammatory activity in C57BL/6J mouse primary glial cells assessed as effect on IL-6 mRNA level at 200 nM incubated for 24 hrs by qPCR analysis. A general note: Quantitative PCR measures a nucleic acid by following its amplification.
The test system of assay [3] is Glial cell. The assay is described as follows: Antiinflammatory activity in C57BL/6J mouse primary glial cells assessed as effect on TNF-alpha mRNA level at 200 nM incubated for 24 hrs by qPCR analysis.
The test system of assay [4] is Glial cell. The assay is described as follows: Antiinflammatory activity in C57BL/6J mouse primary glial cells assessed as effect on IKBKE mRNA level at 200 nM incubated for 24 hrs by qPCR analysis.
Assay [5] concerns Glial cell. The assay is described as follows: Antiinflammatory activity in C57BL/6J mouse primary glial cells assessed as decrease in LPS-induced IL-6 mRNA level at 200 nM preincubated for 24 hrs followed by LPS stimulation by qPCR analysis. Summed up: (§1)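 Primary glia from whole brains of 1–2-day-old neonatal C57BL/6J mice (meninges removed, collected in Ca/Mg-free HBSS, oligodendrocytes and neurons separated off). Cells were given 200 nM steroid and stimulated with LPS 250 ng/mL. DMSO served as negative control. Gene expression was measured by qPCR. Data are mean ± SEM, analysed by two-way ANOVA with Newman-Keuls post hoc test.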

In assay [6] the test system is Glial cell. In words: Antiinflammatory activity in C57BL/6J mouse primary glial cells assessed as decrease in LPS-induced TNF-alpha mRNA level at 200 nM preincubated for 24 hrs followed by LPS stimulation by qPCR analysis. Summed up: as §1
The test system of assay [7] is Glial cell. In words: Antiinflammatory activity in C57BL/6J mouse primary glial cells assessed as decrease in LPS-induced IKBKE mRNA level at 200 nM preincubated for 24 hrs followed by LPS stimulation by qPCR analysis. Summed up:
as §1

For assay [8], the system named is Glial cell. The assay is described as follows: Antiinflammatory activity in C57BL/6J mouse primary glial cells assessed as decrease in LPS-induced IL-1 mRNA level at 200 nM preincubated for 24 hrs followed by LPS stimulation by qPCR analysis. Summed up:
as §1

The structures appear in SMILES notation. Active and inactive are the calls of the source. The calls are words filed in the database; no cut-off is given here.

On to `C[C@@H]1O[C@@H](OC[C@@]23[C@@H]4[C@H]5CC[C@]2(O)C[C@@H](O)C[C@@H]3O[C@@H]4C[C@]2(C)[C@@H](C3=CC(=O)OC3)CC[C@]52O)[C@H](O)[C@H](O)[C@H]1O`, for which the outcome in the assay on Glial cell [1], in the assay with Glial cell [2], in the assay on Glial cell [3], in the assay with Glial cell [4] and in the assay on Glial cell [5] was inactive. For the same compound, the outcome in the assay on Glial cell [6] and in the assay on Glial cell [7] was Active.
Regarding `C[C@@H]1O[C@@H](O[C@H]2C[C@@H]3O[C@@H]4C[C@]5(C)[C@@H](C6=CC(=O)OC6)CC[C@]5(O)[C@@H]5CC[C@](O)(C2)[C@@]3(CO)[C@H]54)[C@H](O)[C@H](O)[C@H]1O`, the outcome in the assay with Glial cell [1], in the assay with Glial cell [2], in the assay on Glial cell [3] and in the assay on Glial cell [4] was inactive. The result in the assay with Glial cell [8], with Glial cell [5], in the assay on Glial cell [6] and in the assay on Glial cell [7] was Active.
In the case of `C[C@H]1O[C@@H](O[C@H]2[C@@H](O)C[C@H](O[C@H]3[C@@H](O)C[C@H](O[C@H]4CC[C@@]5(C)[C@H](CC[C@@H]6[C@@H]5C[C@@H](O)[C@]5(C)[C@@H](C7=CC(=O)OC7)CC[C@]65O)C4)O[C@@H]3C)O[C@@H]2C)C[C@H](O)[C@@H]1O`, the result in the assay with Glial cell [1], in the assay with Glial cell [2], in the assay on Glial cell [3] and in the assay on Glial cell [4] was inactive.
Turning to `C[C@]12C[C@H]3O[C@H]4C[C@H](O)C[C@@]5(O)CC[C@H]([C@H]3[C@@]45CO)[C@@]1(O)CC[C@@H]2C1=CC(=O)OC1`, the result in the assay on Glial cell [1], in the assay on Glial cell [2], in the assay on Glial cell [3], with Glial cell [4], in the assay on Glial cell [8] and with Glial cell [5] was inactive. In addition, the outcome with Glial cell [6] and with Glial cell [7] was inactive.
Regarding `C[C@@H]1O[C@@H](O[C@H]2CC[C@]3(CO)[C@H]4CC[C@]5(C)[C@@H](C6=CC(=O)OC6)CC[C@]5(O)[C@@H]4CC[C@]3(O)C2)[C@H](O)[C@H](O)[C@H]1O`, the result with Glial cell [1], in the assay on Glial cell [2], in the assay with Glial cell [3] and with Glial cell [4] was inactive. For the same compound, the outcome in the assay on Glial cell [8], in the assay with Glial cell [5], in the assay with Glial cell [6] and in the assay with Glial cell [7] was Active.
With `C[C@@H]1O[C@@H](O[C@H]2C[C@@H](O)[C@]3(CO)[C@H]4[C@H](O)C[C@]5(C)[C@@H](C6=CC(=O)OC6)CC[C@]5(O)[C@@H]4CC[C@]3(O)C2)[C@H](O)[C@H](O)[C@H]1O`, the result with Glial cell [1], with Glial cell [2], in the assay on Glial cell [3] and with Glial cell [4] was inactive. The result in the assay on Glial cell [8], in the assay on Glial cell [5], in the assay with Glial cell [6] and with Glial cell [7] was Active.

The values are drawn from ChEMBL document CHEMBL5357067, “Selective (α)-l-Rhamnosylation and Neuroprotective Activity Exploration of Cardiotonic Steroids” (ACS Med Chem Lett, 2024).
